Key:
[1] = Growth inhibition of human UACC257 cells after 48 hrs by SRB assay; type: functional; conditions: UACC-257, 48 h
Outline: (§1)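 NCI ~60-cell-line five-dose screen. Cells were preincubated 24-48 h, then given compound at 10-fold dilutions from 10^-4 to 10^-8 M with 48 h continuous exposure. SRB protein stain was read by absorbance at time zero, in untreated control and with drug. GI50 was derived from [(Ti-Tz)/(C-Tz)]x100=50, TGI from Ti=Tz, and LC50 from [(Ti-Tz)/Tz]x100=-50.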

NCI-H460 [2] = assay: Anticancer activity against human NCI-H460 cells assessed as cell growth at 100 uM after 48 hrs by SRB assay; type: functional; conditions: NCI-H460, 48 h, read-out: Activity
Outline: (§2)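 NCI one-dose primary screen on a three-line panel (breast MCF7, lung NCI-H460, CNS SF-268). Cells were inoculated and preincubated 24–48 h, then exposed to a single concentration of 10−4 M for 48 h. The endpoint was sulforhodamine B protein staining, and results are expressed as percent growth relative to untreated control cells. Negative values denote cytotoxicity.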

MCF7 = assay: Anticancer activity against human MCF7 cells assessed as cell growth at 100 uM after 48 hrs by SRB assay; type: functional; conditions: MCF7, 48 h, read-out: Activity; outline: as §2
NCI/ADR-RES = assay: Growth inhibition of human NCI/ADR-RES cells after 48 hrs by SRB assay; type: functional; conditions: for TGI: read-out: pTGI (converted)
Outline: (§3)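 NCI five-dose assay against the ~60-cell-line panel (nine cancer types). Tenfold dilutions from 10−4 to 10−8 M were used with continuous 48-h exposure and SRB absorbance readout. Percent growth was computed from time-zero, control and treated absorbances. GI50 is the concentration giving 50% lower net protein increase than controls. Values not reached are reported as beyond the tested range.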

SF-268 = assay: Anticancer activity against human SF268 cells assessed as cell growth at 100 uM after 48 hrs by SRB assay; type: functional; conditions: SF-268, 48 h, read-out: Activity; outline: as §2
[3] = Growth inhibition of human EKVX cells after 48 hrs by SRB assay; type: functional; outline: as §3
[4] = Growth inhibition of human RXF393 cells after 48 hrs by SRB assay; type: functional; conditions: RXF 393, 48 h; outline: as §3
BT-549 = assay: Growth inhibition of human BT549 cells after 48 hrs by SRB assay; type: functional; conditions: BT-549, 48 h; for TGI: read-out: pTGI (converted); outline: as §3
SK-MEL-5 = assay: Growth inhibition of human SK-MEL-5 cells after 48 hrs by SRB assay; type: functional; conditions: SK-MEL-5, 48 h; outline: as §3
IGROV-1 = assay: Growth inhibition of human IGROV1 cells after 48 hrs by SRB assay; type: functional; conditions: IGROV-1, 48 h; outline: as §3
[5] = Acute toxicity in ip dosed white mouse; type: organism-based; conditions: in vivo
Outline: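 White male mice, 23-25 g, dosed intraperitoneally with compound dissolved in 0.9% NaCl saline plus 1-2 drops Polysorbate 80 (Tween-80). Solutions prepared immediately before use. Doses ranged 100-1000 mg/kg, testing 4 or 5 doses with 6 animals per dose. LD50 derived by the Litchfield-Wilcoxon method.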

PC-3 = assay: Growth inhibition of human PC3 cells after 48 hrs by SRB assay; type: functional; conditions: PC-3, 48 h; outline: as §3
NCI-H460 [6] = assay: Growth inhibition of human NCI-H460 cells after 48 hrs by SRB assay; type: functional; conditions: NCI-H460, 48 h; outline: as §3
[7] = tested on: Trypanosoma brucei brucei; assay: Antitrypanosomal activity against bloodstream form of Trypanosoma brucei brucei strain 90-13 assessed as inhibition of parasite growth at 10 ug/ml after 72 hrs by resazurin reduction test; type: functional; conditions: strain 90-13, 72 h
Outline: (§4)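 Trypanosoma brucei brucei 90-13 bloodstream forms, grown in HMI9 with 10% FCS at 37 °C under 5% CO2. Log-phase parasites were seeded at 10^5 cells/mL with or without inhibitor, with stocks prepared in DMSO. After 72 h, resazurin was added and fluorescence was read at 530/590 nm after a further 4 h. Percent growth inhibition was calculated versus drug-free parasites, with DMSO as control.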

MDA-MB-231 = assay: Growth inhibition of human MDA-MB-231/ATCC cells after 48 hrs by SRB assay; type: functional; conditions: MDA-MB-231, 48 h; outline: as §3
HOP-62 = assay: Growth inhibition of human HOP62 cells after 48 hrs by SRB assay; type: functional; conditions: HOP-62, 48 h; outline: as §3
CCRF-CEM = assay: Growth inhibition of human CCRF-CEM cells after 48 hrs by SRB assay; type: functional; outline: as §3
[8] = Growth inhibition of human 786-O cells after 48 hrs by SRB assay; type: functional; conditions: 786-0, 48 h; outline: as §3
KM12 = assay: Growth inhibition of human KM12 cells after 48 hrs by SRB assay; type: functional; conditions: KM12, 48 h; outline: as §3
[9] = Growth inhibition of human […] cells after 48 hrs by SRB assay; type: functional; outline: as §3
[10] = tested on: Trypanosoma brucei brucei; assay: Antitrypanosomal activity against bloodstream form of Trypanosoma brucei brucei strain 90-13 assessed as inhibition of parasite growth at 1 ug/ml after 72 hrs by resazurin reduction test; type: functional; conditions: strain 90-13, 72 h; outline: as §4
MOLT-4 = assay: Growth inhibition of human MOLT4 cells after 48 hrs by SRB assay; type: functional; conditions: MOLT-4, 48 h; outline: as §3
HCT-116 = assay: Growth inhibition of human HCT116 cells after 48 hrs by SRB assay; type: functional; conditions: HCT-116, 48 h; outline: as §3
[11] = Growth inhibition of human HOP92 cells after 48 hrs by SRB assay; type: functional; conditions: HOP-92, 48 h; outline: as §3
NCI-H23 = assay: Growth inhibition of human NCI-H23 cells after 48 hrs by SRB assay; type: functional; conditions: NCI-H23, 48 h; outline: as §3
M14 = assay: Growth inhibition of human M14 cells after 48 hrs by SRB assay; type: functional; conditions: M14, 48 h; outline: as §3
U-251 = assay: Growth inhibition of human U251 cells after 48 hrs by SRB assay; type: functional; conditions: U-251, 48 h; outline: as §1
LOX IMVI = assay: Growth inhibition of human LOXIMVI cells after 48 hrs by SRB assay; type: functional; outline: as §3

In the case of `CC(C)OC(=O)c1cc2ccccc2c(=O)s1`, the GI50 [1] is reported as 19.5 µM, the TGI ([1]; read-out: pTGI (converted)) is reported as 66.1 µM and the growth at 100 µM (NCI-H460 [2]) is reported as 13%. For the same compound, the growth at 100 µM (MCF7) was 87%, the GI50 (NCI/ADR-RES) was 26.9 µM and the TGI (NCI/ADR-RES) was 69.2 µM. It also gave a growth at 100 µM (SF-268) of 69%, a GI50 [3] of 19.1 µM and a TGI ([3]; read-out: pTGI (converted)) of 52.5 µM. The GI50 [4] was 15.1 µM, the TGI ([4]; read-out: pTGI (converted)) was 67.6 µM and the GI50 (BT-549) was 24.5 µM. For the same compound, the TGI (BT-549) was 63.1 µM, the GI50 (SK-MEL-5) was 24.5 µM and the TGI (SK-MEL-5; read-out: pTGI (converted)) was 49 µM. The GI50 (IGROV-1) was 20.9 µM and the TGI (IGROV-1; read-out: pTGI) was > 100 µM.

`COc1ccc2cc(C(=O)Nc3cccc(C(F)(F)F)c3)sc(=O)c2c1OC` showed an LD50 [5] of 750 mg/kg, a GI50 (PC-3) of 4.68 µM and a TGI (PC-3; read-out: pTGI (converted)) of 19.5 µM. For the same compound, the GI50 (NCI-H460 [6]) was 5.37 µM, the TGI (NCI-H460 [6]; read-out: pTGI) was > 100 µM and the inhibition at 10 µg/mL [7] was 5.46%. It also gave a GI50 (MDA-MB-231) of 2.09 µM, a TGI (MDA-MB-231; read-out: pTGI (converted)) of 5.37 µM and a growth at 100 µM (NCI-H460 [2]) of 4%. For the same compound, the growth at 100 µM (MCF7) was 45%, the GI50 (HOP-62) was 5.37 µM and the TGI (HOP-62; read-out: pTGI (converted)) was 16.2 µM. It also gave a GI50 (CCRF-CEM) of 12 µM, a TGI (CCRF-CEM; read-out: pTGI (converted)) of 91.2 µM and a GI50 [8] of 3.39 µM. The TGI ([8]; read-out: pTGI (converted)) was 12.3 µM, the GI50 (KM12) was 9.55 µM and the TGI (KM12; read-out: pTGI) was > 100 µM. For the same compound, the GI50 [9] was 2.04 µM, the TGI ([9]; read-out: pTGI (converted)) was 5.75 µM and the inhibition at 1 µg/mL [10] was -9.98%. It also gave a GI50 (NCI/ADR-RES) of 8.43 µM, a TGI (NCI/ADR-RES) of 21.9 µM and a growth at 100 µM (SF-268) of 49%. It also gave a GI50 (MOLT-4) of 5.62 µM, a TGI (MOLT-4; read-out: pTGI (converted)) of 25.7 µM and a GI50 (HCT-116) of 3.39 µM. It also gave a TGI (HCT-116; read-out: pTGI (converted)) of 14.5 µM, a GI50 [11] of 3.02 µM and a TGI ([11]; read-out: pTGI (converted)) of 10 µM. For the same compound, the GI50 (NCI-H23) was 6.46 µM, the TGI (NCI-H23; read-out: pTGI (converted)) was 18.6 µM and the GI50 (M14) was 7.76 µM. For the same compound, the TGI (M14; read-out: pTGI (converted)) was 20 µM, the GI50 (U-251) was 3.16 µM and the TGI (U-251; read-out: pTGI (converted)) was 11 µM. It also gave a GI50 (LOX IMVI) of 6.92 µM, a TGI (LOX IMVI; read-out: pTGI (converted)) of 21.9 µM and a GI50 (BT-549) of 2.45 µM. It also gave a TGI (BT-549) of 7.08 µM.

Reference: ChEMBL document CHEMBL3124905, “Isothiocoumarin-3-carboxylic acid derivatives: synthesis, anticancer and antitrypanosomal activity evaluation” (Eur J Med Chem, 2014)
